From ChEMBL document CHEMBL5316292 (J Med Chem, 2023) come the findings set out here.

This assay has as its target Bromodomain-containing protein 2 (Homo sapiens, UniProt P25440). Nature of the assay: Binding affinity to human partial length BRD2 BD1 (K71 to N194 residues) expressed in bacterial expression system using H4K5acIC8acK12acK16ac-biotinylated peptide as substrate preincubated for 30 mins followed by substrate addition by AlphaScreen assay. Summed up: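 AlphaScreen. Biotinylated H4K5acK8acK12acK16ac peptide added at equal concentration to protein for 30 min. Donor and acceptor beads (25 µg/mL each) added, ≥1 h in the dark. Triplicate, curve-fitted, SEM.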
In general terms: In Alpha technology, singlet oxygen from a donor bead excites a nearby acceptor bead.

As usually defined, the IC50 is the concentration needed to halve the response being measured.

Sequence of Bromodomain-containing protein 2 (P25440 whole entry, the tested form may be a part): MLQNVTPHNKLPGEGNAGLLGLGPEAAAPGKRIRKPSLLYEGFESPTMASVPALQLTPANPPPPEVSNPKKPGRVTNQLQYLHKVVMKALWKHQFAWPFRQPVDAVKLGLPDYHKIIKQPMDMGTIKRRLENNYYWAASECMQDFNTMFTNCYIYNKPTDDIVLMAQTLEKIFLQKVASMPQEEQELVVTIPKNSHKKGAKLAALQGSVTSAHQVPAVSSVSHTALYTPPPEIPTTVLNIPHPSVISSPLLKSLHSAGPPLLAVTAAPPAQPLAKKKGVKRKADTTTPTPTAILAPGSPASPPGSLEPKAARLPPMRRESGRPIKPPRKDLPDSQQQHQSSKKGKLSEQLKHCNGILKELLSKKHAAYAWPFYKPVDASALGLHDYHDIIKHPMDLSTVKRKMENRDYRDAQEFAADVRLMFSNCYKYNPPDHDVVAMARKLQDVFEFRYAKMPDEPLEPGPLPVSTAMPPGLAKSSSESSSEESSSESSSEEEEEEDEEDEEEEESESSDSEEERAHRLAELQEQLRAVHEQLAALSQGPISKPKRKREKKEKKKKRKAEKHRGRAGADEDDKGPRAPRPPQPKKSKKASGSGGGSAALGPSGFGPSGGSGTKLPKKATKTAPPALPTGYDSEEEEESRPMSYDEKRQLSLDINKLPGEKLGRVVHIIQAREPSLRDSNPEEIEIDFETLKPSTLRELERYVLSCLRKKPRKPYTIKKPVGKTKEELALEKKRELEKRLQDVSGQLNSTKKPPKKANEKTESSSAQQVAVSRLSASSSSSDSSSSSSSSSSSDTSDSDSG

As for `CC(=O)OC[C@]12CC[C@H]3[C@@H](C[C@H]4O[C@]45CC=CC(=O)[C@]35C)[C@]1(O)CC[C@@]2(O)[C@@](C)(O)[C@H]1CC(C)=C(C)C(=O)O1`, the IC50 amounted to 103 nM.
